KCNQ1 act = human KCNQ1 channel potentiation or activation; P51787; CHO-K1 KCNQ1, thallium flux FluxOR fluorescence; stronger effect = higher value; B-score at 10 µM; AID 2648; 310,000 compounds, 0.35% hits;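 active = fluorescence ratio B-score, a plate-corrected score, at least three library SD, with initial intensity B-score within 5 SD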
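Test system: CHO-K1 cells stably expressing KCNQ1 / Medium: assay buffer / Also added: depolarizing K+/Tl+ stimulus, K2SO4 and Tl2SO4 each 12.5 mM in 5x stock / Incubation: 90 min dye loading and 20 min compound exposure, both at room temperature / Signal: thallium influx via FluxOR fluorescence, kinetic imaging / Evaluation: B score of baseline-normalized fluorescence ratio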
KCNK9 inh = human KCNK9 channel inhibition. Q9NPC2. HEK293 KCNK9, FluxOR thallium flux fluorescence; stronger effect = lower value. B-score at 10 µM. 310,000 compounds, 1.2% hits. AID 488922;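 active = ratio B-score over 3 SD below the library mean, with starting fluorescence within 5 SD of its mean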;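 note: negative B-score means less thallium flux so channel inhibition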
hERG rescue = shields human hERG channel from block by proarrhythmic agents | Q12809 | CHO-hERG, FluxOR thallium flux, dofetilide IC70 present | activation (rescue from dofetilide block), less the hit threshold, % at 10 µM | 310,000 compounds, 0.51% hits;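 active = activation above the mean of controls blocked by dofetilide plus 5 SD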;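 note: thallium influx through hERG after potassium depolarization seen as dye fluorescence rise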
Target sequence (Q12809 whole entry, looked up): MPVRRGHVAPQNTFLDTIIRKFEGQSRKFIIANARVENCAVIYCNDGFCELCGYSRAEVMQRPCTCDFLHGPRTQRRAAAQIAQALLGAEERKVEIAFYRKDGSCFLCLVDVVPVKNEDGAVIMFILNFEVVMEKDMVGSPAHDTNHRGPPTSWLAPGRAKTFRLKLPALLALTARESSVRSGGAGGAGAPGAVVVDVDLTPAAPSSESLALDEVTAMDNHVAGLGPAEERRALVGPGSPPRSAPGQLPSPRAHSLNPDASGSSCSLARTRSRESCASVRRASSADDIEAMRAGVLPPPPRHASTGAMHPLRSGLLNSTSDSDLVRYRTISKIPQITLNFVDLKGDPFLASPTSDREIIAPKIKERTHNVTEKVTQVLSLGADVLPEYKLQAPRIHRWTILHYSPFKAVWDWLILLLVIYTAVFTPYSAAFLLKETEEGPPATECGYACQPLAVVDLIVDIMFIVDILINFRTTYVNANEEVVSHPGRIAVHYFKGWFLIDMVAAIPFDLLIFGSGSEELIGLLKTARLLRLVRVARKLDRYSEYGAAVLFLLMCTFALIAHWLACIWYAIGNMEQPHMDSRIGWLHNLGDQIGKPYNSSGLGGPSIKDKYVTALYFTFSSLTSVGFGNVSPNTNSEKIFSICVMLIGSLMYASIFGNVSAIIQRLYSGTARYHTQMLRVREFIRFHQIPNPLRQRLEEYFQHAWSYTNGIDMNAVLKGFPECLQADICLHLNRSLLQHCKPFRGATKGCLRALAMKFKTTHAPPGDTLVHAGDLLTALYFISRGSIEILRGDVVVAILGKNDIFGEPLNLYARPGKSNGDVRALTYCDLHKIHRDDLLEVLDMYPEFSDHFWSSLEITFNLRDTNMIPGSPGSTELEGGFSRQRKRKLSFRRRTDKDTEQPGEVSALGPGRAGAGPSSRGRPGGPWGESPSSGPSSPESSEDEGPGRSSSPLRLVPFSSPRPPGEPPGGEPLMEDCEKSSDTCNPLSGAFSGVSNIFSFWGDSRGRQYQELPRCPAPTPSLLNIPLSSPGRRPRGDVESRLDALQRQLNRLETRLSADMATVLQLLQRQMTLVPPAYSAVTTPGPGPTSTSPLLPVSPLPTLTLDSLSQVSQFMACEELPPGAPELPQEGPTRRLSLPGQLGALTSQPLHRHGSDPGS
KCNK3 inh = human KCNK3 channel inhibition, primary screen. O14649. B-score at 10 µM. 340,000 compounds, 0.84% hits. CHO-KCNK3 thallium flux, FluxOR fluorescence; stronger effect = lower value. AID 602410;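 active = B-score under library mean minus 4 SD, starting fluorescence ratio at most library mean plus 5 SD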;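 note: more negative B-score means stronger inhibition of thallium flux through KCNK3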
KCNQ1 inh = blocks the human KCNQ1 potassium channel | P51787 | CHO-K1 KCNQ1, FluxOR thallium flux fluorescence; stronger effect = higher value | B-score at 10 µM | 310,000 compounds, 1.3% hits;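 active = compounds whose thallium flux B-score, printed positive for inhibition, exceeds three library SD while starting fluorescence stays within three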;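 note: channel opened by potassium depolarization with thallium stimulus after 20 min compound exposure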
Cl transport mod = KCC2 (human) Cl- transport modulation. Q9H2X9. KCC2 cells, thallium flux FluoZin-2 fluorescence. B-score of Tl+ flux slope (higher = more flux/activation; lower = inhibition) at 10 µM. 190,000 compounds, 2.2% hits;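 active = thallium flux slope and its plate-corrected score both differing from the plate sample mean at a set confidence after two filtering rounds, in either direction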;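 note: slope of fluorescence scaled to starting intensity during 10 to 20 s after thallium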
KCNQ1 block val = reconfirmed blocker of the human KCNQ1 potassium channel; shares compounds with KCNQ1 inh; KCNQ1 cell line, FluxOR thallium flux fluorescence; inhibition, % at 10 µM; 1,600 compounds, 93% hits; AID 588353;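 active = primary screen active, with duplicate mean exceeding buffer control mean plus 3 SD of buffer wells, cut at about 28% in these data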;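 note: 0% = buffer control ratio and 100% = XE991 inhibitor control ratio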
CHO KCNQ1 ctr = activity in parental CHO cells lacking KCNQ1; shares compounds with KCNQ1 inh; parental CHO-K1, FluxOR thallium flux fluorescence ratio; stronger effect = lower value; zero means no signal rise above baseline; fluorescence ratio (Tl flux) at 10 µM; 1,600 compounds, 21% hits; AID 588366;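 active = mean of duplicate thallium-flux fluorescence ratios in parental host cells more than 5 SD below the buffer control mean, cut at about 0.38 in these data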;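 note: ratio is peak minus minimum fluorescence divided by baseline fluorescence; actives read low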
KCNQ1 APC inh = confirmation of human KCNQ1 potassium channel inhibitors by electrophysiology; shares compounds with KCNQ1 inh; KCNQ1-CHO cells, automated patch clamp current; calls only at 10 µM; 490 compounds, 20% hits;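 active = KCNQ1 current drop exceeding 3 SD of negative control wells, seen in both duplicate runs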;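 note: steady state current during a 2 s step from -80 to +40 mV; negative values mean current inhibition and positive values mean potentiation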
KCNQ2 inh = KCNQ1 inhibitor that also blocks rat KCNQ2 channel | shares compounds with KCNQ1 inh | KCNQ2 cells, FluxOR thallium flux fluorescence | inhibition, % at 10 µM | 1,600 compounds, 71% hits | AID 651746;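 active = mean percent inhibition of the KCNQ2 thallium signal more than 5 SD above the buffer-only control wells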;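 note: KCNQ2 expressed in CHO cells; 0% = buffer control wells and 100% = XE-991 inhibitor control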
KCNQ1 KCNE1 spec = KCNQ1 inhibitor that also blocks human KCNQ1/KCNE1 channel; shares compounds with KCNQ1 inh; KCNQ1/KCNE1 cells, FluxOR thallium flux fluorescence; inhibition, % at 10 µM; 1,600 compounds, 77% hits;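 active = mean percent inhibition of duplicate wells above the buffer-only control mean plus 3 SD of those controls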;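 note: 0% = buffer only wells and 100% = XE-991 inhibitor control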
KCNK9 block conf = confirmation of human KCNK9 potassium channel inhibitors; shares compounds with KCNK9 inh; HEK293 KCNK9 cells, FluxOR thallium flux fluorescence; inhibition, % at 10 µM; 4,900 compounds, 43% hits;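 active = thallium signal inhibited by more than 5 SD of the compound-free buffer control wells, on both duplicate plates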;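 note: 0% = assay buffer control wells without compound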
Kir21 sel = mouse Kir2.1 off-target activity of KCNK9 modulators | shares compounds with KCNK9 inh | Kir2.1 cells, FluxOR thallium flux fluorescence | inhibition, % at 10 µM | 4,900 compounds, 4% hits;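 active = thallium signal drop more than 5 SD beyond the mean of the no-compound control wells, seen in both duplicate plates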;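 note: signal is fluorescence rise after thallium addition divided by baseline fluorescence; plate controls were assay buffer only for no effect and full block by chlorpromazine control for full effect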
KCNK9 uninduced = second counter-screen for KCNK9 modulators: effect in non-induced cells. 4,900 compounds, 40% hits. non-induced KCNK9-HEK293, FluxOR thallium flux. AID 492997. shares compounds with KCNK9 inh. inhibition, % at 10 µM;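 active = thallium signal drop beyond 5 SD of the untreated control mean, on both duplicate plates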;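 note: plate controls were buffer only IC0 wells for no effect and SID17386958 at its maximal inhibitory level for full effect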
KCNK3 confirm = confirmation of human KCNK3 two-pore domain potassium channel inhibitors; CHO-KCNK3 thallium flux, FluxOR fluorescence; 0% buffer, 100% carvedilol maximal block; ratio percent of control, % at 10 µM; 2,400 compounds, 99% hits; shares compounds with KCNK3 inh;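 active = ratio percent of control, averaged over triplicates, above buffer control mean plus 5 SD, cut at about 64% in these data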;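 note: ratio is the fluorescence rise from min to max over baseline after thallium stimulus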
KCNK3 uninduced = activity in cells without induced KCNK3 expression. shares compounds with KCNK3 inh. non-induced KCNK3 parental cells, FluxOR thallium flux; stronger effect = lower value. thallium flux ratio (lower = more inhibition) at 10 µM. 2,400 compounds, 40% hits. AID 651747;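 active = thallium flux ratio, averaged over three wells, more than 5 SD below the buffer control mean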;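 note: host cells are CHO cells without KCNK3 induction; ratio is peak minus trough fluorescence over baseline then normalized to buffer controls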
Numbers without * were called inactive; i = inactive; . = no result shown; + = active, no number. Compounds with a hit are over-represented: about 4.1% of the library has one in this group of screens.

SMILES	KCNQ1 act	KCNK9 inh	hERG rescue	KCNK3 inh	KCNQ1 inh	Cl transport mod	KCNQ1 block val	CHO KCNQ1 ctr	KCNQ2 inh	KCNQ1 KCNE1 spec	KCNK3 confirm	KCNK3 uninduced	others
CCOc1ccc(OC(=O)NC(c2ccccc2)C(Cl)(Cl)Cl)cc1 (stereo not given)	i	i	-16.7	i	8*	-0.208	111.0*	0.431	100.7%*	168.5%*	.	.	KCNK9 block conf=i;Kir21 sel=i;KCNK9 uninduced=i
Cc1cccc(C(=O)N2CCCC(N3CCN(c4cccc(Cl)c4)CC3)C2)n1 (stereo not given)	i	i	-9.7	i	i	.	.	.	.	.	.	.	KCNK9 block conf=i;Kir21 sel=i;KCNK9 uninduced=i
CCc1ccccc1NCC(=O)Nc1ccc(Cl)c(C(F)(F)F)c1	i	i	-10.7	i	8*	0.227	50.0*	0.534	61.7%*	i	.	.	KCNK9 block conf=i;Kir21 sel=i;KCNK9 uninduced=39.5%*
CCN(CC(=O)NC(=O)NC1CCCCC1)Cc1ccccc1	i	i	-6.8	i	i	.	.	.	.	.	.	.	KCNK9 block conf=i;Kir21 sel=i;KCNK9 uninduced=i
COc1ccc(C2=NS(=O)(=O)N(C)C(C(=O)Nc3ccc4c(c3)OCO4)=C2)cc1	.	.	.	i	.	.	.	.	.	.	.	.
Cc1cc(SCC(=O)c2ccc(O)c(O)c2)nc2ccccc12	i	i	-17.0	-9.44*	9*	-1.45	99.5*	0.47	i	116.0%*	120.3*	0.142*	KCNQ1 APC inh=i
COc1ccc(-c2csc3ncnc(N4CCN(c5ccccc5)CC4)c23)cc1	i	-6.72*	-13.2	i	15*	.	134.0*	0.367*	132.3%*	+	106.3*	0.128*
COc1ccc2c(c1)-c1nc(NC(=O)c3cccs3)sc1CC2	i	-16.1*	-10.8	i	7*	-0.0653	107.5*	0.387	100.3%*	189.5%*	.	.	KCNQ1 APC inh=i;KCNK9 block conf=75.0%*;Kir21 sel=i;KCNK9 uninduced=35.0%*
Cc1cccc(/C=C/c2onc(C)c2S(=O)(=O)N2CCC(C(=O)N3CCC(C)CC3)CC2)c1	i	i	-8.0	i	6*	.	51.5*	0.44	i	56.5%*	.	.	KCNK9 block conf=i;Kir21 sel=i;KCNK9 uninduced=i
O=C1C(NS(=O)(=O)c2cccs2)=C(N2CCN(Cc3ccccc3)CC2)C(=O)c2ccccc21	i	i	-15.1	i	i	-1.66	.	.	.	.	.	.	KCNK9 block conf=i;Kir21 sel=i;KCNK9 uninduced=i
CCCCCCCCCCCC(=O)NC(Cc1ccc(OC)c([N+](=O)[O-])c1)C(=O)O (stereo not given)	i	i	-12.8	i	i	-0.0554	.	.	.	.	.	.	KCNK9 block conf=i;Kir21 sel=i;KCNK9 uninduced=i
Cc1cc(Br)ccc1NC(=O)CN(C)C(=O)C1CSC2(C)CCC(=O)N12 (stereo not given)	.	.	.	i	.	.	.	.	.	.	.	.
